Test results as given in ChEMBL document CHEMBL1139160 (Bioorg Med Chem Lett, 2007).

Legend:
[1] = biological target: Dipeptidyl peptidase 4 (Rattus norvegicus, UniProt P14740); experiment: Inhibition of DPP4 in rat plasma by fluorescence assay; format: cell-free
[2] = test system: Rattus norvegicus; experiment: Inhibition of DPP4 in Wistar rat plasma at 10 umol/kg, po within 30 mins; format: functional; conditions: 0.5 h
In short: (§1)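 Male/female not stated; Wistar rats given single oral dose of 10 µmol/kg in 0.5% hydroxypropylmethyl-cellulose. Jugular vein blood (0.1 mL) taken pre-dose and 0.5, 1, 2, 3, 5, 7, 9 h; plasma diluted 10-fold in PBS with 0.003% Brij-35, DPP-IV activity read by Gly-Pro-MCA fluorescence (ex 360/em 465 nm); % change of baseline, means ± SEM, n = 3.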

[3] = test system: Rattus norvegicus; experiment: Inhibition of DPP4 in Wistar rat plasma at 10 umol/kg, po after 9 hrs; format: functional; conditions: read-out: Inhibition; in short: as §1
[4] = test system: Rattus norvegicus; experiment: Inhibition of DPP4 in Wistar rat plasma at 10 umol/kg, po; format: functional; in short: as §1

Dipeptidyl peptidase 4, sequence (P14740 whole entry): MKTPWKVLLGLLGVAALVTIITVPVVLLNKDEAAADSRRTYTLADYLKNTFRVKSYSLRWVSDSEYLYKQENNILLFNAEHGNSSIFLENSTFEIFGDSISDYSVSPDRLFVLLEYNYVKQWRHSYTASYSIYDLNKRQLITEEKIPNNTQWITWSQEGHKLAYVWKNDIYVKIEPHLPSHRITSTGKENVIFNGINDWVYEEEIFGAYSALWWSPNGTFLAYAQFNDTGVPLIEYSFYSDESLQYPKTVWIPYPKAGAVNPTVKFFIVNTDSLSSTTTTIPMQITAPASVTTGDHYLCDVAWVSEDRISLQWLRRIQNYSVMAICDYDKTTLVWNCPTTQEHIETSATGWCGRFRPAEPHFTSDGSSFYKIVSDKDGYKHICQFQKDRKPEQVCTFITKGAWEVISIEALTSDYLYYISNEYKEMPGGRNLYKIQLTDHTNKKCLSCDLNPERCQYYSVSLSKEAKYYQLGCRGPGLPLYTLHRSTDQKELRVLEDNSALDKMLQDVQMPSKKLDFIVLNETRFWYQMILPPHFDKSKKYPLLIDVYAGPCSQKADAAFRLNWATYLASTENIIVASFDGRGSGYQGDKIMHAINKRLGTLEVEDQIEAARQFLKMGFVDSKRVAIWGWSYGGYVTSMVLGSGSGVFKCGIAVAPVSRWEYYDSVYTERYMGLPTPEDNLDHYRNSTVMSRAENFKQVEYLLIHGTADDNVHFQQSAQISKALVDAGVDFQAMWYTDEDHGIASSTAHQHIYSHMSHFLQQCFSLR

Row | SMILES | IC50 [1] [nM] | also measured
1 | N#Cc1ccc(N2CCN([C@@H]3CN[C@H](C(=O)N4CCSC4)C3)CC2)nc1 | 1.9 | –
2 | N#Cc1ccc(N2CCN([C@@H]3CN[C@H](C(=O)N4CCSC4)C3)CC2)cc1C#N | – | inhibition in vivo at 10 µmol/kg [2]: 95%; inhibition in vivo at 10 µmol/kg [3]: > 60%
3 | O=C([C@@H]1C[C@H](N2CCN(c3ccc(Br)cc3)CC2)CN1)N1CCSC1 | 9 | –
4 | COc1ccc(N2CCN([C@@H]3CN[C@H](C(=O)N4CCSC4)C3)CC2)cc1 | 16.9 | –
5 | O=C([C@@H]1C[C@H](N2CCN(c3cccc(Cl)c3)CC2)CN1)N1CCSC1 | 7.2 | –
6 | O=C([C@@H]1C[C@H](N2CCN(c3ccc(C(F)(F)F)cc3)CC2)CN1)N1CCSC1 | 7.2 | –
7 | N#Cc1ccc(N2CCN([C@@H]3CN[C@H](C(=O)N4CCSC4)C3)CC2)cc1 | 4.7 | –
8 | O=C([C@@H]1C[C@H](N2CCN(c3ccc([N+](=O)[O-])cn3)CC2)CN1)N1CCSC1 | – | inhibition in vivo at 10 µmol/kg [2]: 95%; inhibition in vivo at 10 µmol/kg [3]: > 60%
9 | N#Cc1ccnc(N2CCN([C@@H]3CN[C@H](C(=O)N4CCSC4)C3)CC2)c1 | 1.4 | –
10 | O=C([C@@H]1C[C@H](N2CCN(c3ccc(Cl)cc3)CC2)CN1)N1CCSC1 | 10.3 | –
11 | N#Cc1ccc(N[C@@H]2CN[C@H](C(=O)N3CCSC3)C2)nc1 | – | inhibition in vivo at 10 µmol/kg [4]: 70%
12 | O=C([C@@H]1C[C@H](N2CCN(c3ccccc3)CC2)CN1)N1CCSC1 | 17.6 | –
13 | O=C([C@@H]1C[C@H](N2CCCCC2)CN1)N1CCSC1 | 74.4 | –
14 | O=C([C@@H]1C[C@H](N2CCN(c3ccc(F)cc3)CC2)CN1)N1CCSC1 | 17.5 | –
